Laboratory results reported in ChEMBL document CHEMBL1150108, “Isolation of S-n-butylcysteine sulfoxide and six n-butyl-containing thiosulfinates from Allium siculum” (2002).

Key:
Type in all cases: functional
Bacillus cereus [1] = assay: Antibacterial activity against Bacillus cereus ATCC 11778 at 10 ug/disk after overnight incubation by agar diffusion test; settings: for zone of inhibition at 10 µg/disc: read-out: Diameter of inhibition zone
Outline: (§1)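 Disk diffusion on agar plates seeded with the named strain. Test samples were dissolved in EtOH, and a 10 µL aliquot was applied to a 6 mm paper disk to give 10, 250 or 500 µg per disk. Commercial antibiotic disks served as controls. Plates were incubated overnight at 37 °C, and the diameter of the inhibition zone around each disk was read in mm.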

Staphylococcus aureus [2] = assay: Antibacterial activity against Staphylococcus […] at 10 ug/disk after overnight incubation by agar diffusion test; settings: read-out: Diameter of inhibition zone; outline: as §1
Streptococcus agalactiae [3] = assay: Antibacterial activity against Streptococcus agalactiae ATCC 13813 at 10 ug/disk after overnight incubation by agar diffusion test; settings: for zone of inhibition at 10 µg/disc: read-out: Diameter of inhibition zone; outline: as §1
Escherichia coli [4] = assay: Antibacterial activity against Escherichia coli ATCC 25922 at 10 ug/disk after overnight incubation by agar diffusion test; settings: read-out: Diameter of inhibition zone; outline: as §1
Pseudomonas aeruginosa [5] = assay: Antibacterial activity against Pseudomonas aeruginosa ATCC 27853 at 10 ug/disk after overnight incubation by agar diffusion test; settings: read-out: Diameter of inhibition zone; outline: as §1
[6] = system: Stenotrophomonas maltophilia; assay: Antibacterial activity against Stenotrophomonas maltophilia ATCC 13637 at 10 ug/disk after overnight incubation by agar diffusion test; settings: for zone of inhibition at 10 µg/disc: read-out: Diameter of inhibition zone; outline: as §1
[7] = system: Klebsiella pneumoniae subsp. pneumoniae; assay: Antibacterial activity against Klebsiella pneumoniae subsp. pneumoniae ATCC 13833 at 10 ug/disk after overnight incubation by agar diffusion test; settings: for zone of inhibition at 10 µg/disc: read-out: Diameter of inhibition zone; outline: as §1
Bacillus cereus [8] = assay: Antibacterial activity against Bacillus cereus ATCC 11778 at 30 ug/disk after overnight incubation by agar diffusion test; settings: read-out: Diameter of inhibition zone
Outline: (§2)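 Commercial antibiotic control disks were placed on agar plates seeded with the named strain. Plates were incubated overnight at 37 °C, and the diameter of the inhibition zone around each disk was measured in mm.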

Staphylococcus aureus [9] = assay: Antibacterial activity against Staphylococcus […] at 30 ug/disk after overnight incubation by agar diffusion test; settings: read-out: Diameter of inhibition zone; outline: as §2
Streptococcus agalactiae [10] = assay: Antibacterial activity against Streptococcus agalactiae ATCC 13813 at 30 ug/disk after overnight incubation by agar diffusion test; settings: read-out: Diameter of inhibition zone; outline: as §2
Escherichia coli [11] = assay: Antibacterial activity against Escherichia coli ATCC 25922 at 30 ug/disk after overnight incubation by agar diffusion test; settings: read-out: Diameter of inhibition zone; outline: as §2
Pseudomonas aeruginosa [12] = assay: Antibacterial activity against Pseudomonas aeruginosa ATCC 27853 at 30 ug/disk after overnight incubation by agar diffusion test; settings: read-out: Diameter of inhibition zone; outline: as §2
[13] = system: Stenotrophomonas maltophilia; assay: Antibacterial activity against Stenotrophomonas maltophilia ATCC 13637 at 30 ug/disk after overnight incubation by agar diffusion test; settings: read-out: Diameter of inhibition zone; outline: as §2
[14] = system: Klebsiella pneumoniae subsp. pneumoniae; assay: Antibacterial activity against Klebsiella pneumoniae subsp. pneumoniae ATCC 13833 at 30 ug/disk after overnight incubation by agar diffusion test; settings: read-out: Diameter of inhibition zone; outline: as §2
Bacillus cereus [15] = assay: Antibacterial activity against Bacillus cereus ATCC 11778 at 250 ug/disk after overnight incubation by agar diffusion test; settings: read-out: Diameter of inhibition zone; outline: as §1
Bacillus cereus [16] = assay: Antibacterial activity against Bacillus cereus ATCC 11778 at 500 ug/disk after overnight incubation by agar diffusion test; settings: read-out: Diameter of inhibition zone; outline: as §1
Staphylococcus aureus [17] = assay: Antibacterial activity against Staphylococcus […] at 250 ug/disk after overnight incubation by agar diffusion test; settings: read-out: Diameter of inhibition zone; outline: as §1
Staphylococcus aureus [18] = assay: Antibacterial activity against Staphylococcus […] at 500 ug/disk after overnight incubation by agar diffusion test; settings: read-out: Diameter of inhibition zone; outline: as §1
Streptococcus agalactiae [19] = assay: Antibacterial activity against Streptococcus agalactiae ATCC 13813 at 250 ug/disk after overnight incubation by agar diffusion test; settings: read-out: Diameter of inhibition zone; outline: as §1
Streptococcus agalactiae [20] = assay: Antibacterial activity against Streptococcus agalactiae ATCC 13813 at 500 ug/disk after overnight incubation by agar diffusion test; settings: read-out: Diameter of inhibition zone; outline: as §1
Escherichia coli [21] = assay: Antibacterial activity against Escherichia coli ATCC 25922 at 250 ug/disk after overnight incubation by agar diffusion test; settings: read-out: Diameter of inhibition zone; outline: as §1
Escherichia coli [22] = assay: Antibacterial activity against Escherichia coli ATCC 25922 at 500 ug/disk after overnight incubation by agar diffusion test; settings: read-out: Diameter of inhibition zone; outline: as §1
Pseudomonas aeruginosa [23] = assay: Antibacterial activity against Pseudomonas aeruginosa ATCC 27853 at 250 ug/disk after overnight incubation by agar diffusion test; settings: read-out: Diameter of inhibition zone; outline: as §1
Pseudomonas aeruginosa [24] = assay: Antibacterial activity against Pseudomonas aeruginosa ATCC 27853 at 500 ug/disk after overnight incubation by agar diffusion test; settings: read-out: Diameter of inhibition zone; outline: as §1
[25] = system: Stenotrophomonas maltophilia; assay: Antibacterial activity against Stenotrophomonas maltophilia ATCC 13637 at 250 ug/disk after overnight incubation by agar diffusion test; settings: read-out: Diameter of inhibition zone; outline: as §1
[26] = system: Stenotrophomonas maltophilia; assay: Antibacterial activity against Stenotrophomonas maltophilia ATCC 13637 at 500 ug/disk after overnight incubation by agar diffusion test; settings: read-out: Diameter of inhibition zone; outline: as §1
[27] = system: Klebsiella pneumoniae subsp. pneumoniae; assay: Antibacterial activity against Klebsiella pneumoniae subsp. pneumoniae ATCC 13833 at 250 ug/disk after overnight incubation by agar diffusion test; settings: read-out: Diameter of inhibition zone; outline: as §1
[28] = system: Klebsiella pneumoniae subsp. pneumoniae; assay: Antibacterial activity against Klebsiella pneumoniae subsp. pneumoniae ATCC 13833 at 500 ug/disk after overnight incubation by agar diffusion test; settings: read-out: Diameter of inhibition zone; outline: as §1

Row | Compound | zone of inhibition at 10 µg/disc (Bacillus cereus [1]) | zone of inhibition at 10 µg/disc (Staphylococcus aureus [2]) | zone of inhibition at 10 µg/disc (Streptococcus agalactiae [3]) | zone of inhibition at 10 µg/disc (Escherichia coli [4]) | zone of inhibition at 10 µg/disc (Pseudomonas aeruginosa [5]) | zone of inhibition at 10 µg/disc [6] | zone of inhibition at 10 µg/disc [7] | zone of inhibition at 250 µg/disc (Bacillus cereus [15]) | zone of inhibition at 500 µg/disc (Bacillus cereus [16]) | zone of inhibition at 250 µg/disc (Staphylococcus aureus [17]) | zone of inhibition at 500 µg/disc (Staphylococcus aureus [18]) | zone of inhibition at 250 µg/disc (Streptococcus agalactiae [19]) | zone of inhibition at 500 µg/disc (Streptococcus agalactiae [20]) | zone of inhibition at 250 µg/disc (Escherichia coli [21]) | zone of inhibition at 500 µg/disc (Escherichia coli [22]) | zone of inhibition at 250 µg/disc (Pseudomonas aeruginosa [23]) | zone of inhibition at 500 µg/disc (Pseudomonas aeruginosa [24]) | zone of inhibition at 250 µg/disc [25] | zone of inhibition at 500 µg/disc [26] | zone of inhibition at 250 µg/disc [27] | other results
1 | CC1(C)S[C@@H]2[C@H](NC(=O)[C@H](N)c3ccccc3)C(=O)N2[C@H]1C(=O)O [AMPICILLIN] | 7 mm | 38 mm | 30 mm | 18 mm | 0 mm | 0 mm | 0 mm | – | – | – | – | – | – | – | – | – | – | – | – | – | –
2 | O=C(N[C@H](CO)[C@H](O)c1ccc([N+](=O)[O-])cc1)C(Cl)Cl [CHLORAMPHENICOL] | – | – | – | – | – | – | – | – | – | – | – | – | – | – | – | – | – | – | – | – | zone of inhibition at 30 µg/disc (Bacillus cereus [8]): 20 mm; zone of inhibition at 30 µg/disc (Staphylococcus aureus [9]): 18 mm; zone of inhibition at 30 µg/disc (Streptococcus agalactiae [10]): 23 mm; zone of inhibition at 30 µg/disc (Escherichia coli [11]): 20 mm; zone of inhibition at 30 µg/disc (Pseudomonas aeruginosa [12]): 0 mm; zone of inhibition at 30 µg/disc [13]: 22 mm; zone of inhibition at 30 µg/disc [14]: 24 mm
3 | CCCC[S+]([O-])SC (stereo not drawn) | 0 mm | 8 mm | 0 mm | 0 mm | 0 mm | 0 mm | 0 mm | 30 mm | 34 mm | 30 mm | 38 mm | 0 mm | 0 mm | 22 mm | 24 mm | 0 mm | 8 mm | 12 mm | 14 mm | 16 mm | zone of inhibition at 500 µg/disc [28]: 18 mm
4 | CCCCS[S+]([O-])CCCC (stereo not drawn) | 8 mm | 10 mm | 0 mm | 0 mm | 0 mm | 0 mm | 0 mm | 34 mm | 40 mm | 34 mm | 38 mm | 30 mm | 34 mm | 10 mm | 16 mm | 0 mm | 0 mm | 8 mm | 16 mm | 8 mm | zone of inhibition at 500 µg/disc [28]: 8 mm
5 | CCCCS[S+](C)[O-] (stereo not drawn) | 0 mm | 0 mm | 0 mm | 0 mm | 0 mm | 0 mm | 0 mm | 22 mm | 28 mm | 20 mm | 26 mm | 16 mm | 24 mm | 14 mm | 20 mm | 0 mm | 0 mm | 12 mm | 17 mm | 12 mm | zone of inhibition at 500 µg/disc [28]: 20 mm
6 | GENTAMICIN | – | – | – | – | – | – | – | – | – | – | – | – | – | – | – | – | – | – | – | – | inhibition zone (IZ) (Bacillus cereus [1]): 22 mm; inhibition zone (IZ) (Streptococcus agalactiae [3]): 18 mm; inhibition zone (IZ) [6]: 20 mm; inhibition zone (IZ) [7]: 22 mm
7 | CN(C)[C@@H]1C(O)=C(C(N)=O)C(=O)[C@@]2(O)C(O)=C3C(=O)c4c(O)cccc4[C@@](C)(O)[C@H]3C[C@@H]12 [TETRACYCLINE] | – | – | – | – | – | – | – | – | – | – | – | – | – | – | – | – | – | – | – | – | zone of inhibition at 30 µg/disc (Bacillus cereus [8]): 27 mm; zone of inhibition at 30 µg/disc (Staphylococcus aureus [9]): 20 mm; zone of inhibition at 30 µg/disc (Streptococcus agalactiae [10]): 28 mm; zone of inhibition at 30 µg/disc (Escherichia coli [11]): 18 mm; zone of inhibition at 30 µg/disc (Pseudomonas aeruginosa [12]): 10 mm; zone of inhibition at 30 µg/disc [13]: 13 mm; zone of inhibition at 30 µg/disc [14]: 18 mm
